# Assay results: PubChem BioAssay
# The source made the active and inactive calls.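 How the source made its calls, unless noted: active means viability at or below 10% of carrier control in both of two separate runs; inconclusive means viability at or below 10% in only one of the two runs; inactive means the rest.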
# Legend:
# [1] = Her2 expression decrease, cell viability multiplex – SKBR3 breast tumor cells, AlphaScreen, ATP viability, primary screen (AID 461;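 active means Her2 level under about 52% in both replicate screens, with viability over 70% of control, limit read from the data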;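 on Her2 level: lower value means less Her2 protein in the cells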;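 on viability: percent of carrier control wells set as 100% viability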); details: SKBR3 Her2 protein level, 18-24 h, measured here: SKBR3 viability, ATP luminescence, at 10 µM
# [2] = target: Receptor tyrosine-protein kinase erbB-2 (Homo sapiens) (UniProt P04626); assay: as above; details: 18-24 h, at 10 µM, stronger effect = lower value
# [3] = reduced viability of SK-BR-3 breast cancer cells – cell-based, 24 h, human, pilot screen (AID 572); details: SK-BR-3 viability, CellTiter-Glo luminescence, at 10 µM, stronger effect = lower value;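 further: compound exposure lasted between 18 and 24 h rather than exactly 24 h; 100% = carrier-treated control wells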
# [4] = HUVEC growth inhibition – cell-based, human, primary screen (AID 575;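 active means viability at or below 30% in both replicate assays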;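 further: 100% = median of untreated cell wells with 0.1% DMSO on each plate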); details: HUVEC proliferation, CellTiter-Glo luminescence, 72 h; at 10 µM; stronger effect = lower value
# Procedure, shortened: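 Assay system: primary human umbilical vein endothelial cells / Buffer or medium: endothelial basal medium with 2% FBS plus growth supplements / Compound dosing: one dose, 10 µM final, 0.1% DMSO / Timing: 72 h treatment at 37 °C / Signal: CTG luminescence / Benchmarks: 32 DMSO-only cell-control wells (high), 32 MePR drug-control wells (low) per plate / Plate: collagen-coated 384-well format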
# [5] = H69AR cell proliferation blockers – human, duplicate replicates, primary screen (AID 580;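 active means viability at or under a set limit in both replicates, limit being median viability minus 3 SD, cut at about 48% in these data, passing the limit was not always enough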;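 further: 100% = mean luminescence of untreated wells and 0% = no signal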); details: H69AR lung tumor cells viability, ATP luminescence, 72 h; at 10 µM; stronger effect = lower value
# [6] = MRP1 drug-resistance reversers in H69AR cells – cell-based, doxorubicin co-treatment, pilot screen (AID 601;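 active means viability loss from added drug above about 55%, and viability with drug at most 40%, in both replicates, limit read from the data, passing the limit was not always enough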); details: CellTiter-Glo, 72 h, at 10 µM; for differential viability (reversal): stronger effect = higher value
# [7] = H69AR cells + 2 uM doxorubicin, measured here: viability with 2 uM doxorubicin, stronger effect = lower value
# [8] = H69AR cells, compound alone cytotoxicity
# Receptor tyrosine-protein kinase erbB-2 (Homo sapiens), sequence (P04626 whole entry, looked up): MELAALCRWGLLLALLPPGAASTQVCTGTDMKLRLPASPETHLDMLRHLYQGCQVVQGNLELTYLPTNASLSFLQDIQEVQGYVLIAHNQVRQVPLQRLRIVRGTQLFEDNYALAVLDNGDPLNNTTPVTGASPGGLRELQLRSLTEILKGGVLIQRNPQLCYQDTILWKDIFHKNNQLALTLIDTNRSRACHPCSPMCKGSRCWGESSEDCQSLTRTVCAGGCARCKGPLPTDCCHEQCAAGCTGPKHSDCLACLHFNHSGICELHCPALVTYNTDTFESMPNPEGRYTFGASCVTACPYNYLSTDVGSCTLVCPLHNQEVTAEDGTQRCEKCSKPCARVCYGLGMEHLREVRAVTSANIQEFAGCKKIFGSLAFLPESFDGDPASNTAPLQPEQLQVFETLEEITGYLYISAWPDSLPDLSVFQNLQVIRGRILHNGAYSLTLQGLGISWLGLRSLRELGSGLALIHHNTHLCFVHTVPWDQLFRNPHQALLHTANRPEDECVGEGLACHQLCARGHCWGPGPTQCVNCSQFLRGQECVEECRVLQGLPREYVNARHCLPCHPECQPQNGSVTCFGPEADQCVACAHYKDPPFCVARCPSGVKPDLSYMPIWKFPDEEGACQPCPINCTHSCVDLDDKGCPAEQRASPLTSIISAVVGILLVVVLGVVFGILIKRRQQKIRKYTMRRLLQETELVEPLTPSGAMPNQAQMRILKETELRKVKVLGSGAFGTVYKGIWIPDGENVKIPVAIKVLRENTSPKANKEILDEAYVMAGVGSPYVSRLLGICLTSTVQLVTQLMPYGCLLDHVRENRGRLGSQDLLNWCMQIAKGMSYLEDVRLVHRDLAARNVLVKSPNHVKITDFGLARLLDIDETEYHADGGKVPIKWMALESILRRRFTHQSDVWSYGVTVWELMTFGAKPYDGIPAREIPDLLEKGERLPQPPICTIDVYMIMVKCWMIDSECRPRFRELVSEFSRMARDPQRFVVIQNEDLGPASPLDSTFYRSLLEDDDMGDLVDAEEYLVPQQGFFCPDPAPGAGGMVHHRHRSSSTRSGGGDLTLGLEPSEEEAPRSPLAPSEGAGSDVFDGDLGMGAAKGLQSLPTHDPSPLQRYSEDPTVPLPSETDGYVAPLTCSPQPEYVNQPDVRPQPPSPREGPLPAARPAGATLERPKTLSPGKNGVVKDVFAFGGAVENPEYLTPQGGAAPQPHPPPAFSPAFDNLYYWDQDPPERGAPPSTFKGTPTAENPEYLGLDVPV
SMILES,viability [1] [%],Her2 level [2],viability [3],viability [4],viability [5],differential viability (reversal) ([6]; H69AR cells + 2 uM doxorubicin),"viability [6, 7] [%]","viability [6, 8] [%]"
C[C@@H]1C[C@H]2[C@@H]3C[C@H](F)C4=CC(=O)C=C[C@]4(C)[C@@]3(F)[C@@H](O)C[C@]2(C)[C@@]1(O)C(=O)CO,74,118% (inactive),74% (inactive),113% (inactive),92.7% (inactive),-3.78% (inactive),96.5,92.7
O=C(CCCN1CC=C(n2c(=O)[nH]c3ccccc32)CC1)c1ccc(F)cc1,77,103% (inactive),77% (inactive),98.4% (inactive),86.2% (inactive),11.1% (inactive),75.1,86.2
Cc1nnc(NS(=O)(=O)c2ccc(N)cc2)s1,93.5,126% (inactive),93.5% (inactive),105% (inactive),96.2% (inactive),-10.4% (inactive),107,96.2
CC1(C)S[C@@H]2[C@H](NC(=O)Cc3ccccc3)C(=O)N2[C@H]1C(=O)O,94.5,94.5% (inactive),94.5% (inactive),95.4% (inactive),109% (inactive),13.5% (inactive),95.6,109
NS(=O)(=O)c1cc2c(cc1C(F)(F)F)NC(Cc1ccccc1)NS2(=O)=O (stereo not drawn),106,114% (inactive),106% (inactive),83.9% (inactive),88.9% (inactive),-5.48% (inactive),94.3,88.9
C[C@@H]1C[C@H]2[C@@H]3CCC4=CC(=O)C=C[C@]4(C)[C@@]3(F)[C@@H](O)C[C@]2(C)[C@H]1C(=O)CO,84,150% (inactive),84% (inactive),102% (inactive),91.2% (inactive),-10.7% (inactive),102,91.2
CC(=O)N[C@@H](CS)C(=O)O,105,105% (inactive),105% (inactive),90.8% (inactive),101% (inactive),12.8% (inactive),88.6,101
CC(=O)O[C@]1(C(C)=O)CC[C@H]2[C@@H]3C=C(C)C4=CC(=O)CC[C@]4(C)[C@H]3CC[C@@]21C,97,88% (inactive),97% (inactive),113% (inactive),87.6% (inactive),23.2% (inactive),64.3,87.6
CN(C)CCOC(C)(c1ccccc1)c1ccccn1 (stereo not drawn),79.5,120% (inactive),79.5% (inactive),113% (inactive),93.5% (inactive),-11.6% (inactive),105,93.5
CCCC(CCC)C(=O)OC1C[C@H]2CC[C@@H](C1)[N+]2(C)C (stereo partly drawn),112,95.5% (inactive),112% (inactive),108% (inactive),94% (inactive),9.01% (inactive),85,94
CCCCOc1ccc(CC(=O)NO)cc1,122,98.5% (inactive),122% (inactive),97% (inactive),54.2% (inactive),-0.05% (inactive),54.3,54.2
C[C@H]1C[C@@H]2[C@H]([C@@H](O)C[C@@]3(C)[C@H]2CC[C@]3(O)C(=O)CO)[C@@]2(C)C=CC(=O)C=C12,115,115% (inactive),115% (inactive),93.8% (inactive),88.1% (inactive),9.38% (inactive),78.7,88.1
Nc1nc(F)nc2c1ncn2[C@@H]1O[C@H](CO)[C@@H](O)[C@@H]1O,97,104% (inactive),97% (inactive),65.7% (inactive),103% (inactive),-2.94% (inactive),106,103
CC1(C)O[C@@H]2C[C@H]3[C@@H]4CCC5=CC(=O)C=C[C@]5(C)[C@@]4(F)[C@@H](O)C[C@]3(C)[C@]2(C(=O)CO)O1,90.5,128% (inactive),90.5% (inactive),103% (inactive),92.8% (inactive),-10.5% (inactive),103,92.8
CN(C)CCCN1c2ccccc2CCc2ccccc21,105,104% (inactive),105% (inactive),81% (inactive),77.7% (inactive),4.16% (inactive),73.5,77.7
C[C@]12CC[C@@H]3c4ccc(O)cc4CC[C@H]3[C@@H]1CC[C@@H]2OC(=O)CCC(=O)O,118,111% (inactive),118% (inactive),99.3% (inactive),105% (inactive),0.94% (inactive),104,105
COc1ccc2cc([C@H](C)C(=O)O)ccc2c1,93.5,107% (inactive),93.5% (inactive),111% (inactive),94.8% (inactive),11.8% (inactive),83,94.8
CN(CCO)CC(O)Cn1cnc2c1c(=O)n(C)c(=O)n2C (stereo not drawn) (tested in a mixture with another compound),87,88.5% (inactive),87% (inactive),94.1% (inactive),83.6% (inactive),-2.31% (inactive),85.9,83.6

SMILES,viability [1] [%],Her2 level [2],viability [3],viability [4],viability [5],differential viability (reversal) ([6]; H69AR cells + 2 uM doxorubicin),"viability [6, 7] [%]","viability [6, 8] [%]"
CC(C)CCNC(=O)[C@H](CC(C)C)NC(=O)[C@H]1O[C@@H]1C(=O)O,104,112% (inactive),104% (inactive),95.9% (inactive),100% (inactive),5.67% (inactive),94.5,100
Clc1ccc(Cn2c(CN3CCCC3)nc3ccccc32)cc1,92.5,112% (inactive),92.5% (inactive),85.5% (inactive),73.3% (inactive),-12.6% (inactive),85.9,73.3
CC(COc1ccccc1)NC(C)C(O)c1ccc(O)cc1 (stereo not drawn),97,105% (inactive),97% (inactive),88.5% (inactive),88.6% (inactive),-17.2% (inactive),106,88.6
CC(C)[N+](C)(CCOC(=O)C1c2ccccc2Oc2ccccc21)C(C)C,108,93% (inactive),108% (inactive),100% (inactive),88.1% (inactive),2.38% (inactive),85.7,88.1
O=C(O)CCC(=O)Nc1ccc(S(=O)(=O)Nc2nccs2)cc1,122,98.5% (inactive),122% (inactive),75.4% (inactive),94.4% (inactive),-2.46% (inactive),96.9,94.4
CC(=O)OCC(=O)[C@@]1(O)CC[C@H]2[C@@H]3CCC4=CC(=O)C=C[C@]4(C)[C@@]3(Cl)[C@@H](Cl)C[C@@]21C,114,116% (inactive),114% (inactive),98.5% (inactive),97.4% (inactive),-13% (inactive),110,97.4
O=C1N[C@@H](Cc2cnc[nH]2)C(=O)N2CCC[C@@H]12,113,97% (inactive),113% (inactive),94.9% (inactive),87.1% (inactive),-2.25% (inactive),89.3,87.1
CCCC(=O)Nc1ccc(OCC(O)CNC(C)C)c(C(C)=O)c1 (stereo not drawn),100,121% (inactive),100% (inactive),115% (inactive),101% (inactive),-0.95% (inactive),102,101
CC(=O)OCC(=O)[C@@]1(O)[C@H](C)C[C@H]2[C@@H]3CCC4=CC(=O)C=C[C@]4(C)[C@@]3(F)[C@@H](O)C[C@@]21C,118,116% (inactive),118% (inactive),101% (inactive),93.5% (inactive),-15.8% (inactive),109,93.5
Cn1cc(NC(=O)c2cc(NC(=O)c3cc(NC=O)cn3C)cn2C)cc1C(=O)NCCC(=N)N,96,87.5% (inactive),96% (inactive),90.6% (inactive),83.1% (inactive),-13.2% (inactive),96.3,83.1
CCCC(=O)O[C@]1(C(=O)CCl)[C@@H](C)C[C@H]2[C@@H]3CCC4=CC(=O)C=C[C@]4(C)[C@@]3(F)C(=O)C[C@@]21C,88.5,122% (inactive),88.5% (inactive),81.2% (inactive),87.8% (inactive),6.43% (inactive),81.4,87.8
CC[N+](C)(CC)CCOC(=O)C(O)(c1ccccc1)C1CCCCC1 (stereo not drawn),91.5,97.5% (inactive),91.5% (inactive),98.9% (inactive),110% (inactive),12.8% (inactive),97,110
CCC(=O)O[C@@H]1CC(=O)O[C@H](C)CC=CC=C[C@@H](O)[C@H](C)C[C@H](CC=O)[C@H](O[C@H]2O[C@H](C)[C@@H](O[C@H]3C[C@@](C)(O)[C@@H](OC(=O)CC)[C@H](C)O3)[C@H](N(C)C)[C@H]2O)[C@H]1OC,93.5,126% (inactive),93.5% (inactive),109% (inactive),95.3% (inactive),-4.97% (inactive),100,95.3
Cc1ccccc1C(OCCN(C)C)c1ccccc1 (stereo not drawn),93,86% (inactive),93% (inactive),98.9% (inactive),91.3% (inactive),10.8% (inactive),80.5,91.3
CN1CCC(=C2c3ccccc3CC(=O)c3sccc32)CC1,96,87% (inactive),96% (inactive),76.4% (inactive),91.4% (inactive),11.8% (inactive),79.6,91.4
CN1CCN(CC(=O)N2c3ccccc3C(=O)Nc3cccnc32)CC1,122,98.5% (inactive),122% (inactive),98.8% (inactive),96.1% (inactive),6.04% (inactive),90,96.1
O=C(NCC1CCCCN1)c1cc(OCC(F)(F)F)ccc1OCC(F)(F)F (stereo not drawn),86,101% (inactive),86% (inactive),91.8% (inactive),97.9% (inactive),-4.55% (inactive),102,97.9
CCC(NC(C)C)C(O)c1ccc(O)c(O)c1 (stereo not drawn),87.5,88% (inactive),87.5% (inactive),105% (inactive),85% (inactive),-6.46% (inactive),91.5,85
